ChEMBL document CHEMBL1126689, “Novel heterocyclic analogues of the new potent class of calcium entry blockers: 1-[[4-(aminoalkoxy)phenyl]sulfonyl]indolizines” (J Med Chem, 1993)

Columns and labels:
Rattus norvegicus = species: Rattus norvegicus; assay: Inhibition of [Ca2+] induced contraction of K+ depolarized rat aorta by 50%; assay type: functional
Outline: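 Spirally cut thoracic aorta strips from male Wistar rats were held in modified Krebs solution at 37 °C, gassed with 95% O2/5% CO2. Ca2+-induced contraction was measured after K+ depolarization. The value is the molar concentration blocking contraction by 50%, given as mean ± SE of 3–6 determinations.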

[1] = Inhibitory concentration of [3H]- nitrendipine binding against guinea pig cerebral cortex membrane; assay type: functional, tissue-based, Cavia porcellus
Outline: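 Guinea pig cerebral cortex membranes (washed pellets, stored in liquid nitrogen), 200 μg protein, incubated under sodium light for 90 min at 25 °C in 50 mmol Tris-HCl pH 7.4 with 0.5 nmol [3H]nitrendipine and various compound concentrations (DMSO). Filtration and scintillation counting; 1 μM nifedipine defined specific binding.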

Cavia porcellus [2] = species: Cavia porcellus; assay: Inhibition of [3H]nitrendipine binding to L-type calcium channel of guinea pig cerebral cortex membrane at 10e-5 M; assay type: functional, tissue-based
Cavia porcellus [3] = species: Cavia porcellus; assay: Stimulatory concentration of [3H]nitrendipine binding to L-type calcium channel of guinea pig cerebral cortex membrane at 10e-6 M; assay type: functional, tissue-based
Cavia porcellus [4] = species: Cavia porcellus; assay: Molar concentration needed to […] by 50% of maximal stimulation; assay type: functional

| SMILES | IC50 (Rattus norvegicus) [nM] | IC50 [1] [nM] | inhibition (Cavia porcellus [2]) [%] | Stimulation (Cavia porcellus [3]) [%] | IC50 (Cavia porcellus [4]) [nM] |
| --- | --- | --- | --- | --- | --- |
| CCCCN(CCCC)CCCOc1ccc(S(=O)(=O)c2c(C(C)C)n(C)c3ccccc23)cc1 | 24.1 | 11 | – | – | – |
| COc1cc(CCN(C)CCCOc2ccc(S(=O)(=O)c3c(C(C)C)c4ccccc4n3C)cc2)cc(OC)c1OC | 1.9 | 0.28 | – | – | – |
| COc1cc(CCN(C)CCCOc2ccc(S(=O)(=O)c3c(C(C)C)c4ccccc4n3C)cc2)cc(OC)c1 | 16.4 | 0.093 | – | – | – |
| COc1ccc(CCN(C)CCCOc2ccc(S(=O)(=O)c3c(C(C)C)c4ccccc4n3C)cc2)cc1OC | 3.7 | 0.072 | – | – | – |
| CCCCN(CCCC)CCCOc1ccc(S(=O)(=O)c2c(C(C)C)[nH]c3ccccc23)cc1 | 55.1 | 110 | – | – | – |
| COc1ccc(CCN(C)CCCC(C#N)(c2ccc(OC)c(OC)c2)C(C)C)cc1OC (stereo unspecified) | – | 38 | – | – | – |
| COc1ccc(CCN(C)CCCOc2ccc(S(=O)(=O)c3c(C(C)C)nn4ccccc34)cc2)cc1OC | 18.8 | 2.6 | – | – | – |
| CCCCN(CCCC)CCCOc1ccc(S(=O)(=O)c2c[nH]nc2C(C)C)cc1 | 5060 | – | 6 | – | – |
| COc1ccc(CN(C)CCCOc2ccc(S(=O)(=O)c3c(C(C)C)oc4ccccc34)cc2)cc1OC | 14.3 | 1.9 | – | – | – |
| COc1ccc(CCNCCCOc2ccc(S(=O)(=O)c3c(C(C)C)oc4ccccc34)cc2)cc1OC | 17.1 | 1.6 | – | – | – |
| COc1ccc(CCN(C)CCCOc2ccc(S(=O)(=O)c3[nH]c4ccccc4c3C(C)C)cc2)cc1OC | 37.5 | 2.2 | – | – | – |
| COc1ccc(CCN(C)CCCOc2ccc(S(=O)(=O)c3c[nH]nc3C(C)C)cc2)cc1OC | 1720 | – | – | 38 | – |
| CCCCc1oc2ccccc2c1S(=O)(=O)c1ccc(OCCCN(C)CCc2ccc(OC)c(OC)c2)cc1 | 227 | 7.9 | – | – | – |
| CCCCN(CCCC)CCCOc1ccc(S(=O)(=O)c2cc3ccccc3nc2C(C)C)cc1 | 198 | 94 | – | – | – |
| COC(=O)C1=C(C)NC(C)=C(C(=O)OC)C1c1ccccc1[N+](=O)[O-] [NIFEDIPINE] | – | 2.5 | – | – | – |
| CC(C)c1nn2ccccc2c1S(=O)(=O)c1ccc(OCCCNC(C)(C)C)cc1 | 168 | – | – | – | – |
| COc1ccc(CCN(C)CCCOc2ccc(S(=O)(=O)c3c(C(C)C)cc4ccccn34)cc2)cc1OC | 5.9 | 0.22 | – | – | – |

| SMILES | IC50 (Rattus norvegicus) [nM] | IC50 [1] [nM] | inhibition (Cavia porcellus [2]) [%] | Stimulation (Cavia porcellus [3]) [%] | IC50 (Cavia porcellus [4]) [nM] |
| --- | --- | --- | --- | --- | --- |
| CCCCN(CCCC)CCCOc1ccc(S(=O)(=O)c2c(C(C)C)nn3ccccc23)cc1 | 31.1 | – | – | – | – |
| COc1ccc(CCN(C)CCCOc2ccc(S(=O)(=O)c3ccoc3C(C)C)cc2)cc1OC | 84.2 | – | – | – | – |
| CC(C)c1occc1S(=O)(=O)c1ccc(OCCCNC(C)(C)C)cc1 | 235 | 244 | – | – | – |
| COc1cc(CCN(C)CCCOc2ccc(S(=O)(=O)c3c(C(C)C)oc4ccccc34)cc2)cc(OC)c1OC | 5.8 | 0.59 | – | – | – |
| CCCCN(CCCC)CCCOc1ccc(S(=O)(=O)c2ccoc2C(C)C)cc1 | 119 | 186 | – | – | – |
| CC(C)c1nc2ccccc2cc1S(=O)(=O)c1ccc(OCCCNC(C)(C)C)cc1 | 370 | 181 | – | – | – |
| CC(C)c1cc2ccccn2c1S(=O)(=O)c1ccc(OCCCNC(C)(C)C)cc1 | 32.9 | 12 | – | – | – |
| COc1ccc(CN(C)CCCOc2ccc(S(=O)(=O)c3c(C(C)C)n(C)c4ccccc34)cc2)cc1OC | 3.7 | 1 | – | – | – |
| COc1ccc(CCN(C)CCCOc2ccc(S(=O)(=O)c3c(C(C)C)cn4ccccc34)cc2)cc1OC [FANTOFARONE] | – | 0.61 | – | – | – |
| COc1ccc([C@@H]2Sc3ccccc3N(CCN(C)C)C(=O)[C@@H]2OC(C)=O)cc1 [DILTIAZEM] | – | – | – | – | 59 |
| COc1ccc(CCN(C)CCCOc2ccc(S(=O)(=O)c3c(C(C)C)[nH]c4ccccc34)cc2)cc1OC | 19.1 | 10.9 | – | – | – |
| COc1ccc(CCN(C)CCCOc2ccc(S(=O)(=O)c3cc4ccccc4nc3C(C)C)cc2)cc1OC | 84.2 | 13.1 | – | – | – |
| COc1ccc(CCN(C)CCCOc2ccc(S(=O)(=O)c3c(C(C)C)oc4ccccc34)cc2)cc1OC | 20.2 | 0.65 | – | – | – |
| COc1ccc(CCN(C)CCCOc2ccc(S(=O)(=O)c3c(C(C)C)n(C)c4ccccc34)cc2)cc1OC | 4.3 | 1.1 | – | – | – |
| CCCCN(CCCC)CCCOc1ccc(S(=O)(=O)c2c(C(C)C)cc3ccccn23)cc1 | 13.3 | 0.99 | – | – | – |
| CCCc1oc2ccccc2c1S(=O)(=O)c1ccc(OCCCN(C)CCc2ccc(OC)c(OC)c2)cc1 | 50.8 | 5.2 | – | – | – |
| CC(C)c1c(S(=O)(=O)c2ccc(OCCCNC(C)(C)C)cc2)c2ccccc2n1C | 99.3 | 116 | – | – | – |
